# A1 apoptosis 2 = A1 inhibitors via caspase activation, primary screen, cell-based, luminescence, HTS, two replicates; MEF A1-2A-BIM cells, caspase-Glo luminescence, 3 h; percent of clofoctol response, DMSO zero; caspase activation, % (no concentration beside the values); 24,000 tested, under 10 active; AID 2465, 2010; in the data active = caspase activation above about 5.9%
#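 Test system – A1-2A-BIM-expressing MEF cells · Input – 2500 cells/well · Medium – RPMI-1640 growth medium with 10% FBS · Compound dosing – 50 nL pinned compound · Timing – 3 h compound exposure at 37 °C · Technique – Caspase-Glo luminescence (DEVD substrate) · Evaluation – Caspase-3/7 activity from luminescence increase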
# T cruzi intra = inhibitors of intracellular Trypanosoma cruzi, primary screen, cell-based, plate reader, single point, set 2; activity score (inhibition), % at 5.01 µM; intracellular Trypanosoma cruzi in host cells; actives 4.9% (n = 22,000); in the data active = activity score above about 55%;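 note: parasites and compound incubated about four days before reading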
# INS-1E ATP HTS = protection of INS-1E cells from cytokine death, primary screen, ATP luminescence, single point. protection from cytokine-induced ATP loss, % at 10 µM. INS-1E cytokine-induced death, 48 h; normalised: neutral wells 0, positive control 100. actives 0.1% (n = 20,000);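 active = mean replicate protection from cytokine-induced ATP loss at least 50% and at least 75% of replicates each reaching 50%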
#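 Assay system – rat INS-1E insulinoma cell line · Quantity – 8000 cells per well · Buffer or medium – RPMI without phenol red, 5% FBS · Schedule – 48 h co-treatment, 10 min post-lysis read · Technique – luminescent ATP assay (CellTiter-Glo)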
# Numbers stand for hits; . = inactive; / = no result shown. The entries come from a sample that favours hits as a whole.
SMILES,A1 apoptosis 2,T cruzi intra,INS-1E ATP HTS
C[C@H](CO)N1C[C@H](C)[C@H](CN(C)S(=O)(=O)c2ccc(Cl)cc2)Oc2ccc(NS(=O)(=O)c3ccc(F)cc3)cc2C1=O,.,63,.
C[C@H](CO)N1C[C@H](C)[C@@H](CN(C)Cc2ccc(Oc3ccccc3)cc2)Oc2c(NC(=O)Nc3ccc(F)cc3)cccc2C1=O,.,59.5,.
Cc1noc(C)c1S(=O)(=O)Nc1ccc2c(c1)CC(=O)N([C@H](C)CO)C[C@@H](C)[C@@H](CN(C)Cc1ccc(Cl)c(Cl)c1)O2,/,61,.
C[C@H](CO)N1C[C@H](C)[C@H](CN(C)Cc2ccc(C(=O)Nc3ccccc3N)cc2)Oc2ccc(NC(=O)Nc3ccc(C(F)(F)F)cc3)cc2C1=O,.,.,.
O=C(CCCCC(=O)N/N=C/c1cccnc1Cl)NO,/,.,.
C[C@@H]1CN([C@@H](C)CO)C(=O)Cc2cc(NC(=O)CCN3CCOCC3)ccc2O[C@H]1CN(C)Cc1ccncc1,.,/,/
COc1ccc(S(=O)(=O)N(C)C[C@H]2Oc3ccc(NS(C)(=O)=O)cc3CC(=O)N([C@H](C)CO)C[C@@H]2C)cc1,.,/,/
O=C(N/N=C\c1cccc(O)c1O)c1ccccc1O,/,68,.
C[C@@H]1CN([C@H](C)CO)C(=O)Cc2cc(NC(=O)Nc3cccc4ccccc34)ccc2O[C@@H]1CN(C)Cc1ccc(Cl)c(Cl)c1,/,68.1,.
C[C@@H]1CN([C@H](C)CO)C(=O)Cc2cc(NS(=O)(=O)c3ccc(F)cc3)ccc2O[C@H]1CN(C)Cc1ccc(C(F)(F)F)cc1,.,.,.
C[C@@H]1CN([C@H](C)CO)C(=O)Cc2cc(NC(=O)Nc3ccc(F)cc3)ccc2O[C@H]1CN(C)CC1CCCCC1,/,59.6,.
C[C@@H]1CCCCO[C@@H](CN(C)C(=O)Nc2ccc(F)cc2)[C@@H](C)CN([C@H](C)CO)C(=O)c2cc(NC(=O)Nc3ccc(C(F)(F)F)cc3)ccc2O1,/,64,.
C[C@@H]1CN([C@H](C)CO)C(=O)Cc2cc(NC(=O)Cc3cn(C)c4ccccc34)ccc2O[C@@H]1CN(C)Cc1ccc(Cl)c(Cl)c1,.,68.6,.
C[C@H](CO)N1C[C@H](C)[C@@H](CN(C)Cc2ccc(-c3ccccc3)cc2)Oc2ccc(NS(=O)(=O)c3ccccc3)cc2C1=O,.,41,/
C[C@@H]1CN([C@@H](C)CO)C(=O)c2cc(NS(=O)(=O)c3ccc(F)cc3)ccc2O[C@@H]1CN(C)S(=O)(=O)c1cccs1,/,.,.
COc1ccc(NC(=O)Nc2cccc3c2O[C@@H](CN(C)Cc2ccc(C(=O)Nc4ccccc4N)cc2)[C@H](C)CN([C@H](C)CO)C3=O)cc1,/,67,.
C[C@H](CO)N1C[C@H](C)[C@H](CN(C)C(=O)Nc2ccc(F)cc2)OCCCC[C@H](C)Oc2ccc(NC(=O)Nc3ccc(C(F)(F)F)cc3)cc2C1=O,.,/,/
C[C@@H]1CN([C@@H](C)CO)C(=O)Cc2cc(NC(=O)C3CC3)ccc2O[C@@H]1CN(C)Cc1ccc(C(F)(F)F)cc1,.,.,.
C[C@@H]1CCCCO[C@@H](CN(C)Cc2ccc(Cl)c(Cl)c2)[C@@H](C)CN([C@H](C)CO)C(=O)c2cc(NC(=O)Nc3ccc4c(c3)OCO4)ccc2O1,.,67.5,.
O=C(NO)c1ccc(C(=O)N/N=C/c2ccc(CO)o2)cc1,.,.,.
C[C@@H]1CN([C@@H](C)CO)C(=O)c2cccc(NC(=O)c3ccncc3)c2O[C@H]1CN(C)C(=O)NC1CCCCC1,.,.,.
O=C(N/N=C/c1c(O)cc(O)cc1O)c1ccccn1,.,.,.

# Screening results (PubChem)
